# Assays:
# [1] = target: Sigma non-opioid intracellular receptor 1 (Cavia porcellus, UniProt Q60492); assay: Displacement of [3H]-(+)pentazocine from sigma-1 receptor in guinea pig brain membranes after 120 mins by scintillation counting method; assay type: cell membranes, Membrane
# [2] = target: T1, Sigma intracellular receptor 2 (Rattus norvegicus, UniProt Q5U3Y7); assay: Displacement of [3H]-Di-o-tolylguanidine from sigma-2 receptor in rat liver membranes after 120 mins by scintillation counting method; assay type: cell membranes, Membrane
# T1 sequence (Q5U3Y7 whole entry): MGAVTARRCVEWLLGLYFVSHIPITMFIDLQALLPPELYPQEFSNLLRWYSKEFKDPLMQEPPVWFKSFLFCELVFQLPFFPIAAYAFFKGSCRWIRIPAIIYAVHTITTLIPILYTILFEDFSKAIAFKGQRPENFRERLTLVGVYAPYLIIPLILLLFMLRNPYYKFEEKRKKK
# [3] = target: Glutamate receptor ionotropic, NMDA 2B (Homo sapiens, UniProt Q05586+Q13224); assay: Displacement of [3H]ifenprodil from GluN2B (unknown origin) expressed in mouse L(tk-) cell membranes co-expressing GluN1a incubated for 120 mins by scintillation counting method
# [4] = Cytotoxicity against human PANC1 cells assessed as cell viability at 100 uM after 48 hrs by MTT assay relative to control; assay type: cell-based; settings: PANC-1 cells, read-out: Activity
# In short: (§1)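 Viability of human pancreatic carcinoma PANC1 and neuroblastoma SH-SY5Y cells, both chosen for high σ1R expression, measured by MTT assay across several test concentrations; viability expressed as percent.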
# [5] = Antioxidant activity assessed as ABTS radical scavenging activity incubated for 40 mins; assay type: functional
# [6] = Antioxidant activity in pH 7.4 PBS assessed as H2O2 radical scavenging activity; assay type: functional
# [7] = target: Glutamate receptor ionotropic, NMDA 2B (Homo sapiens) (UniProt Q13224); assay: Displacement of [3H]ifenprodil from GluN2B (unknown origin) expressed in mouse L(tk-) cell membranes co-expressing GluN1a at 1 uM incubated for 120 mins by scintillation counting method relative to control
# [8] = Cytotoxicity against human SH-SY5Y cells assessed as cell viability at 50 uM after 48 hrs by MTT assay relative to control; assay type: cell-based; settings: read-out: Activity; in short: as §1
# [9] = Cytotoxicity against human PANC1 cells assessed as cell viability at 50 uM after 48 hrs by MTT assay relative to control; assay type: cell-based; settings: PANC-1 cells, read-out: Activity; in short: as §1
# [10] = Cytotoxicity against human SH-SY5Y cells assessed as cell viability at 100 uM after 48 hrs by MTT assay relative to control; assay type: cell-based; settings: read-out: Activity; in short: as §1
# [11] = target: T2, Sigma intracellular receptor 2 (Rattus norvegicus) (UniProt Q5U3Y7); assay: Displacement of [3H]-Di-o-tolylguanidine from sigma-2 receptor in rat liver membranes at 1 uM after 120 mins by scintillation counting method relative to control; assay type: cell membranes; settings: Membrane
# T2 sequence (whole entry): T1 sequence (Q5U3Y7 whole entry)
# SH-SY5Y = assay: Cytotoxicity against human SH-SY5Y cells at 12.5 to 100 uM after 48 hrs by MTT assay; assay type: cell-based; in short: as §1
# PANC-1 = assay: Cytotoxicity against human PANC1 cells at 12.5 to 100 uM after 48 hrs by MTT assay; assay type: cell-based; settings: panc-1, 48 h; in short: as §1
# Chain of Glutamate receptor ionotropic, NMDA 2B (Q13224 whole entry, one chain of several): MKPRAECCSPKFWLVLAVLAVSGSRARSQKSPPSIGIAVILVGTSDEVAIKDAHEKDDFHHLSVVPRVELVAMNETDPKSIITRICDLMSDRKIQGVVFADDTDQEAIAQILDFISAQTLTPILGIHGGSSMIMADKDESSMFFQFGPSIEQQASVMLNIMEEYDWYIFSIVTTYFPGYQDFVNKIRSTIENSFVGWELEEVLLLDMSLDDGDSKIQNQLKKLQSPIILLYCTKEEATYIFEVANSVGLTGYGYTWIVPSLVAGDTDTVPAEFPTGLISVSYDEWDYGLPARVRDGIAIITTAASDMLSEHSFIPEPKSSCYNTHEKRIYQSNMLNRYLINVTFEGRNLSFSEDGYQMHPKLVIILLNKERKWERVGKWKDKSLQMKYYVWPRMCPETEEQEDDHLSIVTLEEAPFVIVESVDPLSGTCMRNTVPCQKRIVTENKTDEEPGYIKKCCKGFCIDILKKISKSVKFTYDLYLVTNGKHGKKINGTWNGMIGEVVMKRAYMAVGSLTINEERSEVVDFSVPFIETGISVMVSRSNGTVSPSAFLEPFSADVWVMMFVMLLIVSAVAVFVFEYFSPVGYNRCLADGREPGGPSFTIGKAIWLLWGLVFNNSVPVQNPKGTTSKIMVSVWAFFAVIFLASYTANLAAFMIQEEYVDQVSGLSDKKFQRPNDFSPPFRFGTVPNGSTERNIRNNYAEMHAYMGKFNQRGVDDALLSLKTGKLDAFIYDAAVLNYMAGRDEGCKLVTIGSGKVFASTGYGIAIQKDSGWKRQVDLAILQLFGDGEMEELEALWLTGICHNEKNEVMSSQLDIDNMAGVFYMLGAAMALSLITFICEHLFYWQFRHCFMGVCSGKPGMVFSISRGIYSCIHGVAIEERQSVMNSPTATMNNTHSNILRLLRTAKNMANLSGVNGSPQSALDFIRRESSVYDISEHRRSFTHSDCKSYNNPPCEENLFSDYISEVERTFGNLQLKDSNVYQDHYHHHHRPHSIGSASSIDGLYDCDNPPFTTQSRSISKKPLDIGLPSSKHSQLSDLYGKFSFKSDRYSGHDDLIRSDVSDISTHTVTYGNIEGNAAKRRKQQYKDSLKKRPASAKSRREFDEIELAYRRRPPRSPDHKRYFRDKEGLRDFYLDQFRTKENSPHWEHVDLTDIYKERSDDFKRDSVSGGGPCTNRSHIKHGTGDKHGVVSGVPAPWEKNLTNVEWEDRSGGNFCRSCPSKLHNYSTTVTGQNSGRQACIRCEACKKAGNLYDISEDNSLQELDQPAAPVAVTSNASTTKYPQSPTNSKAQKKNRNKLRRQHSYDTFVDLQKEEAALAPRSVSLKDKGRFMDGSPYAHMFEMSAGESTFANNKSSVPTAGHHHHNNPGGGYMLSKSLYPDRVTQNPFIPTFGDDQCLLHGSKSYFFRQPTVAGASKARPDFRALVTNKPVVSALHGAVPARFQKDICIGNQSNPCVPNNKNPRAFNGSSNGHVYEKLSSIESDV
# Chain of Glutamate receptor ionotropic, NMDA 2B (Homo sapiens) (Q13224 27-1484 limits assumed): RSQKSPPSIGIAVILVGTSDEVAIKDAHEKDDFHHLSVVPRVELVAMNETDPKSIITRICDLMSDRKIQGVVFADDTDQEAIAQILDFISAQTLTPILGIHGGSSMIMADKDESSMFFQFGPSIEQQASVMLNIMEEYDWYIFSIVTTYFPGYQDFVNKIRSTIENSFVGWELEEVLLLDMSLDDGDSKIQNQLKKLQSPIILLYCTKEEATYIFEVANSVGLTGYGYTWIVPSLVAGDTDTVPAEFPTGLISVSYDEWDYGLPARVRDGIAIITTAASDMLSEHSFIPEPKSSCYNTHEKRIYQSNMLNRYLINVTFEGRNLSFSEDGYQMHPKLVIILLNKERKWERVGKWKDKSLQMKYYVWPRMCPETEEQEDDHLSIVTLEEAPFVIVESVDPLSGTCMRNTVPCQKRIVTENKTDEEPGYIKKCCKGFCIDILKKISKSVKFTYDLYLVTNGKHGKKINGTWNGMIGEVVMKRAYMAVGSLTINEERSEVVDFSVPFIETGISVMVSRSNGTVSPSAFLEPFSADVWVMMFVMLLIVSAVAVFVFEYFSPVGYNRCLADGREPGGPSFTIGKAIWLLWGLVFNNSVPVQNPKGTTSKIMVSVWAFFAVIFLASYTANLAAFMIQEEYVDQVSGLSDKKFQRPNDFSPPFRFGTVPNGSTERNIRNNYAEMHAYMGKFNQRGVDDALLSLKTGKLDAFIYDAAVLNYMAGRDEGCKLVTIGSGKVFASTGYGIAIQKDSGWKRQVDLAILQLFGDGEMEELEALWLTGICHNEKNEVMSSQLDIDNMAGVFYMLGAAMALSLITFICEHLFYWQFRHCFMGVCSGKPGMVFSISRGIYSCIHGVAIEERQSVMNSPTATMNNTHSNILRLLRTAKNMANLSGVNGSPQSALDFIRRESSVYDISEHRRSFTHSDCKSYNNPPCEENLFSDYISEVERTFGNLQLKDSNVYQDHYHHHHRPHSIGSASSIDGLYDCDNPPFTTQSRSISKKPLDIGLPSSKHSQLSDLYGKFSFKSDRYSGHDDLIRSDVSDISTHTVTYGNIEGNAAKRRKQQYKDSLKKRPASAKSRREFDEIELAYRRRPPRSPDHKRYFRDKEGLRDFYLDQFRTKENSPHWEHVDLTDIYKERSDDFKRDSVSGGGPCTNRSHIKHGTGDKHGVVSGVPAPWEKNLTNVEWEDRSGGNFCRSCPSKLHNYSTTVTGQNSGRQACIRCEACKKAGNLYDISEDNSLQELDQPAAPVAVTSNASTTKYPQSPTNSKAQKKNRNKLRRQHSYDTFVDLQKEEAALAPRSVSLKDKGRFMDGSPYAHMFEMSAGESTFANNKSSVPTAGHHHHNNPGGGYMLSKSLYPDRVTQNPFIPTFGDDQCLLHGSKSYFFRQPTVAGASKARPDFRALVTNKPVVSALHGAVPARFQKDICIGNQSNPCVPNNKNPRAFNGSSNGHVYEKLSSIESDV
# Chain of Sigma non-opioid intracellular receptor 1 (Q60492 whole entry): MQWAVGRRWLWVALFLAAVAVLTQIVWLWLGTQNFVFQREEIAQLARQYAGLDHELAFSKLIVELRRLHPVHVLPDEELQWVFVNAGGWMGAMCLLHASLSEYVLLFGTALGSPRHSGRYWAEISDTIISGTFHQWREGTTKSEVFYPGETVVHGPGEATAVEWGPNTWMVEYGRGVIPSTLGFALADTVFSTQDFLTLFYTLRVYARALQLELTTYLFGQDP
Compound,Ki [1],Ki [2],Ki [3],IC50 [5],IC50 [6],inhibition [7],other results
Cc1ccc(CN2CCCN(C(=O)c3ccco3)CC2)c(C)c1,690 nM,3900 nM,–,–,–,0%,–
O=C(c1ccncc1)N1CCCN(Cc2ccccc2)CC1,267 nM,495 nM,–,–,–,0%,–
Cc1ccc(CN2CCCN(C(=O)c3cccs3)CC2)c(C)c1,336 nM,1800 nM,–,–,–,3%,–
Cc1c(C)c2c(c(C)c1O)CCC(C)(C(=O)O)O2 (stereo unspecified) [TROLOX],–,–,–,18.73 µg/mL,20.38 µg/mL,–,–
Cc1ccc(CN2CCCN(C(=O)c3ccccc3)CC2)c(C)c1,849 nM,3900 nM,294 nM,–,–,–,–
Cc1ccc(CN2CCCN(C(=O)c3cccc4ccccc34)CC2)c(C)c1,70 nM,102 nM,79 nM,–,–,–,–
O=C(c1ccccc1)N1CCCN(Cc2ccccc2)CC1,116 nM,–,–,–,–,0%,inhibition [11]: 0%
O=C1O[C@H]([C@@H](O)CO)C(O)=C1O [ASCORBIC ACID],–,–,–,12.75 µg/mL,19.27 µg/mL,–,–
Cc1ccc(CN2CCCN(C(=O)c3ccncc3)CC2)c(C)c1,254 nM,2000 nM,116 nM,–,–,–,–
O=C(c1ccco1)N1CCCN(Cc2ccccc2)CC1,333 nM,560 nM,–,–,–,1%,–
O=C(c1cccs1)N1CCCN(Cc2ccccc2)CC1,147 nM,297 nM,–,–,–,0%,–

# Now from value to compound, other results behind:
Ki [1],Ki [2],Ki [3],IC50 [5],IC50 [6],inhibition [7],Compound,other results
29 nM,35 nM,108 nM,9.43 µg/mL,17.44 µg/mL,–,Cc1ccc(CN2CCCN(C(=O)c3ccc4ccccc4n3)CC2)c(C)c1,"viability at 48 h, 100 µM [4]: 51%"
8 nM,47 nM,1600 nM,12.71 µg/mL,15.89 µg/mL,–,O=C(c1cc2ccccc2o1)N1CCCN(Cc2ccccc2)CC1,"viability at 48 h, 100 µM [4]: 127%; viability at 48 h, 50 µM [8]: 127%; viability at 48 h, 50 µM [9]: 196%; viability at 48 h, 100 µM [10]: 98%"
19 nM,47 nM,1500 nM,14.26 µg/mL,20.35 µg/mL,–,O=C(c1ccc2ccccc2n1)N1CCCN(Cc2ccccc2)CC1,–
41 nM,187 nM,–,–,–,9%,O=C(c1cccc2ccccc12)N1CCCN(Cc2ccccc2)CC1,–
20 nM,28 nM,59 nM,10.05 µg/mL,18.56 µg/mL,–,Cc1ccc(CN2CCCN(C(=O)c3cc4ccccc4o3)CC2)c(C)c1,Activity (SH-SY5Y): Non-Toxic; Activity (PANC-1): Non-Toxic

# From ChEMBL document CHEMBL4613279, “Synthesis, Cytotoxicity Evaluation, and Computational Insights of Novel 1,4-Diazepane-Based Sigma Ligands” (ACS Med Chem Lett, 2020)
